Here are results for 21 molecules from ChEMBL document CHEMBL1135584, “2-Amino-6-arylthio-9-[2-(phosphonomethoxy)ethyl]purine bis(2,2,2-trifluoroethyl) esters as novel HBV-specific antiviral reagents” (J Med Chem, 2002).

Test [1] is described as follows: Cytotoxic concentration of compound required for 50% extinction of HuH-6 cells. It counts as functional. As to conditions: Homo sapiens. In outline:
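HuH-6 cells (parent of HB611) seeded at 1 × 10⁵ cells/mL, cultured 3 days at 37 °C, 5% CO₂ in DMEM with 10% FBS plus compound; MTS added, further 2 h at 37 °C; viability by absorbance at 490 nm; CC50 determined.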

A further test concerns Hepatitis B virus. Kind of test: Concentration required to inhibit 50% of cytoplasmic HBV-DNA synthesis.
A further test deals with Human alphaherpesvirus 1. Kind of test: Anti-HSV-1 activity of the compound. In kind it is functional, organism-based.

For `COc1cccc(Sc2nc(N)nc3c2ncn3CCOCP(=O)(OCC(F)(F)F)OCC(F)(F)F)c1`, the CC50 – broadly, the concentration at which the toxic effect on the cells reaches its halfway point – in test [1] was over 1000 µM. Further, the IC50 (usually the concentration that inhibits the measured activity by half) with Hepatitis B virus was 0.04 µM.

As for `Cc1cccc(Sc2nc(N)nc3c2ncn3CCOCP(=O)(OCC(F)(F)F)OCC(F)(F)F)c1`, the CC50 in test [1] came to 150 µM. In the test on Hepatitis B virus, this molecule came in with an IC50 of 0.09 µM.

As to `CCCOc1ccc(Sc2nc(N)nc3c2ncn3CCOCP(=O)(OCC(F)(F)F)OCC(F)(F)F)cc1`, the CC50 in test [1] was 250 µM. This molecule showed an IC50 with Hepatitis B virus of 0.87 µM.

As to `Cc1ccccc1Sc1nc(N)nc2c1ncn2CCOCP(=O)(OCC(F)(F)F)OCC(F)(F)F`, in test [1], it took 340 µM to reach half-maximal cytotoxicity (CC50). In the test on Hepatitis B virus, this molecule yielded an IC50 of 0.08 µM.

In turn, `Nc1nc(Sc2ccc3ccccc3c2)c2ncn(CCOCP(=O)(OCC(F)(F)F)OCC(F)(F)F)c2n1` showed a CC50 in test [1] of 198 µM. The molecule also registered an IC50 in the test with Hepatitis B virus of 0.09 µM.

Regarding `Cc1ccc(Sc2nc(N)nc3c2ncn3CCOCP(=O)(OCC(F)(F)F)OCC(F)(F)F)cc1`, the CC50 in test [1] is 110 µM. Moreover, in the test with Hepatitis B virus, the IC50 was determined as 0.06 µM.

For the molecule `Nc1nc(Sc2ccccc2)c2ncn(CCOCP(=O)(OCC(F)(F)F)OCC(F)(F)F)c2n1`, the IC50 worked out at 25 µM in the test on Human alphaherpesvirus 1 and 0.05 µM with Hepatitis B virus. In addition, the CC50 in test [1] was over 1000 µM.

In test [1], `Nc1nc(Sc2ccc([N+](=O)[O-])cc2)c2ncn(CCOCP(=O)(OCC(F)(F)F)OCC(F)(F)F)c2n1` had a CC50 of 380 µM. This molecule came in with an IC50 in the test with Hepatitis B virus of 0.52 µM.

For `CCc1ccc(Sc2nc(N)nc3c2ncn3CCOCP(=O)(OCC(F)(F)F)OCC(F)(F)F)cc1`, in test [1], the midpoint of cytotoxicity, the CC50, lay at 170 µM. The same molecule yielded an IC50 with Hepatitis B virus of 0.4 µM.

The molecule `Nc1nc(Sc2ccc(OC(F)(F)F)cc2)c2ncn(CCOCP(=O)(OCC(F)(F)F)OCC(F)(F)F)c2n1` gave a CC50 in test [1] of 820 µM. The molecule also showed an IC50 with Hepatitis B virus of 0.06 µM.

Take `CCOc1ccc(Sc2nc(N)nc3c2ncn3CCOCP(=O)(OCC(F)(F)F)OCC(F)(F)F)cc1`: in test [1], the CC50 is over 1000 µM. In the test on Hepatitis B virus, this molecule displayed an IC50 of 0.64 µM.

On to `CCCCOc1ccc(Sc2nc(N)nc3c2ncn3CCOCP(=O)(OCC(F)(F)F)OCC(F)(F)F)cc1`, for which it took 260 µM to reach half-maximal cytotoxicity in test [1] (CC50). Also, the IC50 in the test with Hepatitis B virus was over 1 µM.

The molecule `CC(C)c1ccc(Sc2nc(N)nc3c2ncn3CCOCP(=O)(OCC(F)(F)F)OCC(F)(F)F)cc1` showed a CC50 in test [1] of 170 µM. Besides, half-maximal inhibition in the test with Hepatitis B virus (IC50) required 0.98 µM.

Molecule `COc1ccc(Sc2nc(N)nc3c2ncn3CCOCP(=O)(O)OCC(F)(F)F)cc1` displayed an IC50 with Hepatitis B virus of 0.07 µM.

With `Nc1nc(Sc2ccc(Cl)cc2)c2ncn(CCOCP(=O)(OCC(F)(F)F)OCC(F)(F)F)c2n1`, the CC50 in test [1] turned out to be 62 µM. In the test on Hepatitis B virus, this molecule yielded an IC50 of 0.12 µM.

Take `CC(C)COc1ccc(Sc2nc(N)nc3c2ncn3CCOCP(=O)(OCC(F)(F)F)OCC(F)(F)F)cc1`: in test [1], the CC50 is 100 µM. Also, the IC50 with Hepatitis B virus was 0.84 µM.

For the molecule `CC(C)Oc1ccc(Sc2nc(N)nc3c2ncn3CCOCP(=O)(OCC(F)(F)F)OCC(F)(F)F)cc1`, it took 350 µM to reach half-maximal cytotoxicity in test [1] (CC50). In addition, in the test with Hepatitis B virus, the IC50 worked out at 0.29 µM.

For the molecule `COc1ccccc1Sc1nc(N)nc2c1ncn2CCOCP(=O)(OCC(F)(F)F)OCC(F)(F)F`, in test [1], the CC50 is over 1000 µM. In addition, in the test on Hepatitis B virus, inhibition was half-maximal at 0.08 µM (IC50).

On to `Nc1ncnc2c1ncn2CCOCP(=O)(O)O` [ADEFOVIR], for which, in test [1], the CC50 was over 1000 µM. The molecule further registered an IC50 in the test with Hepatitis B virus of 0.2 µM.

The molecule `COc1ccc(Sc2nc(N)nc3c2ncn3CCOCP(=O)(OCC(F)(F)F)OCC(F)(F)F)cc1` [ALAMIFOVIR] came in with a CC50 in test [1] of over 1000 µM. For the same molecule, half-maximal inhibition with Hepatitis B virus (IC50) was put at 0.03 µM.

`Nc1ccn([C@@H]2CS[C@H](CO)O2)c(=O)n1` [LAMIVUDINE] showed a half-maximal cytotoxic concentration (CC50) in test [1] of over 1000 µM. This molecule also came in with an IC50 in the test with Hepatitis B virus of 2.2 µM.
